In assay [1] the test system is Mus musculus. Briefly: Reduction of liver weight in DEN/CDAHFD-induced NASH C57BL/6 mouse model at 50 mg/kg, IP for 5 days a week. Particulars: time 5.0 day. It is filed as functional, organism-based. In short, it runs like this: (§1)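 Male C57BL/6 mice, single IP diethylnitrosamine 35 mg/kg on day 15. From 6 weeks of age fed CDAHFD (60 kcal% fat, 0.1% methionine). From 12 weeks, randomised to IP dosing 5 days/week, drug in 10% (2-hydroxypropyl)-β-cyclodextrin or vehicle alone. Livers harvested at 30 weeks; body weight, liver weight and tumour nodule counts recorded (n=8 per group), with H&E and Sirius red sections; means±SEM, unpaired t-test.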

The test system of assay [2] is Mus musculus. Briefly: Effect on body weight in DEN/CDAHFD-induced NASH C57BL/6 mouse model at 50 mg/kg, IP for 5 days a week. In kind it is functional, organism-based. Particulars: time 5.0 day. The method, boiled down:
as §1

In assay [3] the test system is Mus musculus. Briefly: Antitumor activity in DEN/CDAHFD-induced NASH C57BL/6 mouse model assessed as decrease in tumor nodules at 50 mg/kg, IP for 5 days a week by hematoxylin and eosin staining based microscopic analysis. It is filed as functional, organism-based. The conditions noted are these: time 5.0 day. The method, boiled down: as §1
Assay [4] relates to Mus musculus. Briefly: Antitumor activity in DEN/CDAHFD-induced NASH C57BL/6 mouse model assessed as decrease in tumor nodules at 50 mg/kg, IP for 5 days a week by sirus red staining based microscopic analysis. In kind it is functional, organism-based. The conditions noted are these: time 5.0 day. The method, boiled down:
as §1

Assay [5] relates to Mus musculus. Description: Antitumor activity in DEN/CDAHFD-induced NASH C57BL/6 mouse model assessed as decrease in number of tumor at 50 mg/kg, IP for 5 days a week. The conditions noted are these: time 5.0 day. In kind it is functional, organism-based. The method, boiled down: as §1
The test system of assay [6] is Mus musculus. Briefly: Reduction of liver fibrosis in DEN/CDAHFD-induced NASH C57BL/6 mouse model assessed as decrease in collagen proportional area at 50 mg/kg, IP for 5 days a week. In kind it is functional, organism-based. Particulars: time 5.0 day. The method, boiled down:
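Fibrosis was scored as collagen proportional area by quantitative digital analysis of whole-scanned Sirius red-stained liver sections. Sections came from DEN/CDAHFD male C57BL/6 mice harvested at 30 weeks after IP dosing 5 days/week from week 12 (cyclodextrin vehicle), n=3 per group; means±SD.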

Assay [7] deals with Mus musculus. Briefly: Reduction of liver fibrosis in DEN/CDAHFD-induced NASH C57BL/6 mouse model assessed as decrease in Acta2 gene expression at 50 mg/kg, IP for 5 days a week by qRT-PCR analysis. In kind it is functional, organism-based. The conditions noted are these: time 5.0 day. The method, boiled down: (§2)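 DEN (35 mg/kg IP, day 15)/CDAHFD-fed male C57BL/6 mice were dosed IP 5 days/week from 12 weeks of age in 10% hydroxypropyl-β-cyclodextrin, or given vehicle. Livers were taken at 30 weeks and hepatic fibrotic and inflammatory gene expression was quantified by qRT-PCR, n=3 per group; means±SD, unpaired t-test.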
(Real-time PCR tracks product formation cycle by cycle.)

Assay [8] concerns Mus musculus. Briefly: Reduction of liver fibrosis in DEN/CDAHFD-induced NASH C57BL/6 mouse model assessed as decrease in Col1A gene expression at 50 mg/kg, IP for 5 days a week by qRT-PCR analysis. It is filed as functional, organism-based. The conditions noted are these: time 5.0 day. In short, it runs like this: as §2
Assay [9] deals with Mus musculus. Description: Reduction of liver fibrosis in DEN/CDAHFD-induced NASH C57BL/6 mouse model assessed as decrease in Tgf gene expression at 50 mg/kg, IP for 5 days a week by qRT-PCR analysis. In kind it is functional, organism-based. The conditions noted are these: time 5.0 day. The method, boiled down:
as §2

Assay [10] relates to Mus musculus. Description: Reduction of liver inflammation in DEN/CDAHFD-induced NASH C57BL/6 mouse model assessed as decrease in Ccl2 gene expression at 50 mg/kg, IP for 5 days a week by qRT-PCR analysis. It is filed as functional, organism-based. The conditions noted are these: time 5.0 day. The method, boiled down:
as §2

In assay [11] the test system is Mus musculus. Briefly: Reduction of liver inflammation in DEN/CDAHFD-induced NASH C57BL/6 mouse model assessed as decrease in TNFa gene expression at 50 mg/kg, IP for 5 days a week by qRT-PCR analysis. In kind it is functional, organism-based. Particulars: time 5.0 day. In short, it runs like this:
as §2

In assay [12] the test system is Mus musculus. Briefly: Effect on c-Myc expression in DEN/CDAHFD-induced NASH C57BL/6 mouse model at 50 mg/kg, IP for 5 days a week by Western blot analysis. In kind it is functional, organism-based. Particulars: time 5.0 day. In short, it runs like this:
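Liver lysates from control/PBS, vehicle and treated DEN/CDAHFD mice (n=3 each; 30 weeks; IP 5 days/week in 10% hydroxypropyl-β-cyclodextrin) were probed by western blot for c-Myc. Blots from six animals were quantified by densitometry and compared by unpaired t-test.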

Assay [13] concerns Mus musculus. Briefly: Decrease in EPCAM gene expression in DEN/CDAHFD-induced NASH C57BL/6 mouse model at 50 mg/kg, IP for 5 days a week by CHIP-qPCR assay. The conditions noted are these: time 5.0 day. In kind it is functional, organism-based. In short, it runs like this: (§3)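 ChIP-qPCR on livers of control, DEN/CDAHFD and treated DEN/CDAHFD mice (IP 5 days/week from week 12, harvest at 30 weeks) measured BRD4 recruitment to promoter-enhancer regions of the named genes, using BRD4 antibody against an IgG control. Groups were compared by Mann-Whitney U test.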

Assay [14] has as its system Mus musculus. Description: Decrease in SOX9 gene expression in DEN/CDAHFD-induced NASH C57BL/6 mouse model at 50 mg/kg, IP for 5 days a week by CHIP-qPCR assay. In kind it is functional, organism-based. The conditions noted are these: time 5.0 day. In short, it runs like this:
as §3

Assay [15] has as its system Mus musculus. Description: Decrease in KRT7 gene expression in DEN/CDAHFD-induced NASH C57BL/6 mouse model at 50 mg/kg, IP for 5 days a week by CHIP-qPCR assay. In kind it is functional, organism-based. Particulars: time 5.0 day. In short, it runs like this:
as §3

Assay [16] deals with Mus musculus. Description: Decrease in NFkappaB2 gene expression in DEN/CDAHFD-induced NASH C57BL/6 mouse model at 50 mg/kg, IP for 5 days a week by CHIP-qPCR assay. In kind it is functional, organism-based. The conditions noted are these: time 5.0 day. In short, it runs like this: as §3
Assay [17] relates to Huh-7.5.1. Description: Inhibition of Histone acetyltransferase in human Huh7.5.1 cells infected with hepatitis C virus assessed as effect on viral load. In kind it is cell-based.
In assay [18] the test system is Huh-7.5.1. Description: Inhibition of Histone acetyltransferase in human Huh7.5.1 cells assessed as hepatitis C virus-induced NFkappaB mRNA level measured after 72 hrs. It is filed as cell-based. The method, boiled down:
(§4)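 Huh7.5.1 cells differentiated with dimethyl sulfoxide, then infected with HCV until they expressed the poor-prognosis status of the prognostic liver signature. Infected cells were then incubated with chromatin modifier/reader inhibitors. Concentrations were chosen as non-toxic from MTT viability tests on non-infected differentiated cells at 72 h (n=3, viability relative to untreated cells).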

Assay [19] relates to Huh-7.5.1. Description: Inhibition of Histone acetyltransferase in human Huh7.5.1 cells assessed as hepatitis C virus-induced EGF mRNA level measured after 72 hrs. In kind it is cell-based. The method, boiled down: as §4

Our source for the inhibition and Activity values is ChEMBL document CHEMBL5712089, “Targeting clinical epigenetic reprogramming for chemoprevention of metabolic and viral hepatocellular carcinoma” (Gut, 2021).

Activity calls are given as the source filed them. The calls are words filed in the database; no cut-off is given here.

Regarding `Cc1sc2c(c1C)C(c1ccc(Cl)cc1)=N[C@@H](CC(=O)OC(C)(C)C)c1nnc(C)n1-2`, the inhibition result in the assay on Mus musculus [1], in the assay on Mus musculus [3], with Mus musculus [4], with Mus musculus [5], with Mus musculus [6] and in the assay on Mus musculus [7] was “Active” throughout. Further, the inhibition entry in the assay with Mus musculus [8], in the assay with Mus musculus [9], in the assay on Mus musculus [10], in the assay with Mus musculus [11], in the assay with Mus musculus [13] and with Mus musculus [14] was “Active” each time. Moreover, the inhibition result in the assay with Mus musculus [15] and in the assay on Mus musculus [16] was “Active” each time. Also, the outcome in the assay with Mus musculus [2] and in the assay on Mus musculus [12] was inactive.
With `CC1=NN(c2ccc(C(=O)O)cc2)C(=O)/C1=C\c1ccc(-c2cc(C)c(C)cc2[N+](=O)[O-])o1`, in the assay with Huh-7.5.1 [17], the inhibition result is “inactive”.
As to `COc1cc(/C=C/c2cc(/C=C/c3ccc(O)c(OC)c3)n(-c3ccc(C(=O)O)cc3)n2)ccc1O`, the inhibition result with Huh-7.5.1 [18] and with Huh-7.5.1 [19] was “Active” each time. For the same compound, the inhibition entry in the assay with Huh-7.5.1 [17] is “inactive”.
